pIC50: −log10 of the molar value. Values after ≈ are worked out from the molar mass of the structure shown. Active and inactive are the calls of the source.
Biological target: Beta-2 adrenergic receptor (Homo sapiens) (UniProt P07550)
Test: Inhibition of human adrenergic beta2 receptor at 10 uM
Conditions: not given

Sequence of Beta-2 adrenergic receptor (Homo sapiens) (P07550 whole entry, looked up): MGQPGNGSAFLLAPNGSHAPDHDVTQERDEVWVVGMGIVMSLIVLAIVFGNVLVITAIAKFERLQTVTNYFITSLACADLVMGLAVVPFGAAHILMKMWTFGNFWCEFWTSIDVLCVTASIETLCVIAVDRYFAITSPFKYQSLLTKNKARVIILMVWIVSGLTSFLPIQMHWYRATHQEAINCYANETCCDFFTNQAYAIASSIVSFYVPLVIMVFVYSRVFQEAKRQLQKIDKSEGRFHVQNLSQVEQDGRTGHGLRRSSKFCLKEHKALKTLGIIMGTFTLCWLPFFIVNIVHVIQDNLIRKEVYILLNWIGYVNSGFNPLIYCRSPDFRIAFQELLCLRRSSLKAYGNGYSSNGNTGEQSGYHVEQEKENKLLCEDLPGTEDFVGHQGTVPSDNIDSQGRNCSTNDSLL

Structure (SMILES)	inhibition
O=C(NCc1cccnc1N1CCOCC1)c1cncc(-c2ccc(OC(F)(F)F)cc2)n1	> 60%
Cc1cc(C)cc(NC(=O)c2cncc(-c3ccc(C#N)cc3)n2)c1	inactive

Biological target: Sodium channel protein type 10 subunit alpha (Mus musculus, UniProt Q6QIY3)
Test: Inhibition of mouse NaV1.8 expressed in HEK293 cells by isotopic efflux assay
Type: cell-based
Conditions: not given
Outline: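 HEK293 cells stably expressing mouse Nav1.8 were loaded overnight with radiotracer, then stimulated. Efflux was read at a single time point on the linear part of the efflux curve. % inhibition = (1 − [test − reference blocker]/[control − reference blocker]) × 100. Eight-point concentration–response curves run in duplicate gave the IC50.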

Structure (SMILES)	pIC50
Cc1ccccc1CNC(=O)c1cncc(-c2ccc(OC(F)(F)F)cc2)n1	6.62
O=C(NCc1cccnc1N1CCOCC1)c1cncc(-c2ccc(Cl)cc2)n1	5.60
Cc1cc(C)cc(NC(=O)c2cncc(-c3ccc(Cl)cc3)n2)c1	6.31
O=C(NCCc1ccc(Cl)cc1)c1cncc(-c2ccc(Cl)cc2)n1	5.57
O=C(NCc1cnccc1N1CCOCC1)c1cncc(-c2ccc(Cl)cc2)n1	4.54
CCOc1ccc(-c2cncc(C(=O)Nc3cccc(C)c3)n2)cc1	6.19
O=C(NCc1cccnc1Cl)c1cncc(-c2ccc(OC(F)(F)F)cc2)n1	5.99
Cc1cccc(NC(=O)c2cncc(-c3ccc(Cl)cc3)n2)c1	6.02
Cc1ccccc1CNC(=O)c1cncc(-c2ccc(C#N)cc2)n1	5.03
O=C(NCc1cccnc1N1CCOCC1)c1cncc(-c2ccc(OC(F)(F)F)cc2)n1	6.32
Cc1cc(C)cc(NC(=O)c2cncc(-c3ccc(C#N)cc3)n2)c1	6.33

Biological target: Substance-P receptor (Homo sapiens) (UniProt P25103)
Test: Inhibition of human NK1 receptor at 10 uM
Conditions: not given

Sequence of Substance-P receptor (Homo sapiens) (P25103 whole entry): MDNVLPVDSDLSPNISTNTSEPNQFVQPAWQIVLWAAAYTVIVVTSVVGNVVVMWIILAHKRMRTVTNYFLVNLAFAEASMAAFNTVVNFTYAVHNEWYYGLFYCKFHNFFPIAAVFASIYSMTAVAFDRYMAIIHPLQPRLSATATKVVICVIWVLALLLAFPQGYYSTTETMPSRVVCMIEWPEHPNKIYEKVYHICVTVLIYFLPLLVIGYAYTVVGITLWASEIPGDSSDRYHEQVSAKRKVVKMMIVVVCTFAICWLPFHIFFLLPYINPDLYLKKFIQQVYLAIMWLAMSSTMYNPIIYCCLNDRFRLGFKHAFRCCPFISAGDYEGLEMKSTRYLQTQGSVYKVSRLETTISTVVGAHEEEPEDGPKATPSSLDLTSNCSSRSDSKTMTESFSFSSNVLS

Structure (SMILES)	inhibition
O=C(NCc1cccnc1N1CCOCC1)c1cncc(-c2ccc(OC(F)(F)F)cc2)n1	> 60%
Cc1cc(C)cc(NC(=O)c2cncc(-c3ccc(C#N)cc3)n2)c1	inactive

System: not listed separately
Test: Inhibition of BZD receptor at 10 uM
Conditions: not given

Structure (SMILES)	inhibition
O=C(NCc1cccnc1N1CCOCC1)c1cncc(-c2ccc(OC(F)(F)F)cc2)n1	> 60%
Cc1cc(C)cc(NC(=O)c2cncc(-c3ccc(C#N)cc3)n2)c1	inactive

Biological target: T1, Sodium channel protein type 2 subunit alpha (Homo sapiens, UniProt Q99250)
Test: Inhibition of human recombinant NaV1.2 by electrophysiology
Conditions: not given
Outline: (§1)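 Whole-cell voltage clamp of HEK-293 cells expressing recombinant human Nav1.2. Membrane potential was held at the V1/2 of steady-state inactivation, −60 mV. Compounds came from 10 mM DMSO stocks, diluted in extracellular solution (final DMSO <0.1%) and perfused at 1–2 mL/min at room temperature (21–25 °C). Tested at 1–3 concentrations with 2–6 measurements each; estimates averaged. Single-point data given as % inhibition at 3 µM.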
Target sequence in this assay (Q99250 whole entry): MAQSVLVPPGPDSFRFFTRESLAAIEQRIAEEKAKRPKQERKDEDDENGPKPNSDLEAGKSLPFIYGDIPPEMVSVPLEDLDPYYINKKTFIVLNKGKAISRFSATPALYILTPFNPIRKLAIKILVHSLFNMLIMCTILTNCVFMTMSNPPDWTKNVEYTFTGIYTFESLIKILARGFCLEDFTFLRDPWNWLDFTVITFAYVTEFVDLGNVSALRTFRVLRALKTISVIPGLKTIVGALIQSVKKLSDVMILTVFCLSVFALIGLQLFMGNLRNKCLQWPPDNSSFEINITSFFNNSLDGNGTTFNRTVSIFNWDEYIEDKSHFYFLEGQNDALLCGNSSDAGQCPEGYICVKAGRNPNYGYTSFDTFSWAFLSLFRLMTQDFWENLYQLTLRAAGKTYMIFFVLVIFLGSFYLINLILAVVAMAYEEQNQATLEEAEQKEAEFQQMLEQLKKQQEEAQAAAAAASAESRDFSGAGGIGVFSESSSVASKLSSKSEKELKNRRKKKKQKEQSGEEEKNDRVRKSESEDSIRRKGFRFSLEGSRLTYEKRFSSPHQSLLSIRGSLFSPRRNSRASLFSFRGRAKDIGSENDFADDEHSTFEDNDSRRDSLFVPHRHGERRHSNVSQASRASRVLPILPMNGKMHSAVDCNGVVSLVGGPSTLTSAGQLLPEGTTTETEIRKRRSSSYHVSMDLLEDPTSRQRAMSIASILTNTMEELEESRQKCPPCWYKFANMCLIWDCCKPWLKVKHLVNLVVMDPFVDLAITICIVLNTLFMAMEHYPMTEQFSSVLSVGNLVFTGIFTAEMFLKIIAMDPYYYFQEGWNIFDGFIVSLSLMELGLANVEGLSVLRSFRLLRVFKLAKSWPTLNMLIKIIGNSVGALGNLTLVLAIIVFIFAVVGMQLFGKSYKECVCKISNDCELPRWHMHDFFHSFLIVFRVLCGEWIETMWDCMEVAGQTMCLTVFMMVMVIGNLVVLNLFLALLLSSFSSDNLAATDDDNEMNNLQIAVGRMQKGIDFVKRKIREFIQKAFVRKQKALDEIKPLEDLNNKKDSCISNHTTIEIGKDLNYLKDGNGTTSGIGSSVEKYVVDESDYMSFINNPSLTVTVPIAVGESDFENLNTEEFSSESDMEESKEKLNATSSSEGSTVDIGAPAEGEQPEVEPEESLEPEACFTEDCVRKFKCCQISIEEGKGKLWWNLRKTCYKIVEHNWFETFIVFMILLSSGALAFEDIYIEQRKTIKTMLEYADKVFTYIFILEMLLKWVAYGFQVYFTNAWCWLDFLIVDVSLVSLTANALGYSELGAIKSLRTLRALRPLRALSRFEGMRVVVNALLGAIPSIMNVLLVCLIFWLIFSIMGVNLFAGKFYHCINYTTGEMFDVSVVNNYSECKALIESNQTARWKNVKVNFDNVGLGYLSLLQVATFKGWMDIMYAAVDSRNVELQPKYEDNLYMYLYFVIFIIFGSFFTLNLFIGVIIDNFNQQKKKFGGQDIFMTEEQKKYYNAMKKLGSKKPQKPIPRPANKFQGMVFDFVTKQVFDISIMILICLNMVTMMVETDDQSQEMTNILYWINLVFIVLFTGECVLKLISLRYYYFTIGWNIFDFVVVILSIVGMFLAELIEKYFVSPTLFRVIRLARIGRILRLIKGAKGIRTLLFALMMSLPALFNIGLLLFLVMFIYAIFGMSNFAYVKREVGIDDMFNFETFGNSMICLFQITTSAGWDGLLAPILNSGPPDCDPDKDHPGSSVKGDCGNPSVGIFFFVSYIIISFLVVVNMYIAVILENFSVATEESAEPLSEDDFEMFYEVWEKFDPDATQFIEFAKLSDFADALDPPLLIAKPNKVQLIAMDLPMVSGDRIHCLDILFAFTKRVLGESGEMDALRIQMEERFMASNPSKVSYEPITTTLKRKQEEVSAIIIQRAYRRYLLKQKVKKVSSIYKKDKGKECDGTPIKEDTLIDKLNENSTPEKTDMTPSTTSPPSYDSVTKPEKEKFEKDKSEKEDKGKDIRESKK

Structure (SMILES)	pIC50
Cc1ccccc1CNC(=O)c1cncc(-c2ccc(OC(F)(F)F)cc2)n1	5.92
Cc1cc(C)cc(NC(=O)c2cncc(-c3ccc(Cl)cc3)n2)c1	5.30
O=C(NCCc1ccc(Cl)cc1)c1cncc(-c2ccc(Cl)cc2)n1	6.00
CCOc1ccc(-c2cncc(C(=O)Nc3cccc(C)c3)n2)cc1	6.00
O=C(NCc1cccnc1Cl)c1cncc(-c2ccc(OC(F)(F)F)cc2)n1	5.41
Cc1cccc(NC(=O)c2cncc(-c3ccc(Cl)cc3)n2)c1	5.09
Cc1ccccc1CNC(=O)c1cncc(-c2ccc(C#N)cc2)n1	6.00
O=C(NCc1cccnc1N1CCOCC1)c1cncc(-c2ccc(OC(F)(F)F)cc2)n1	5.82
Cc1cc(C)cc(NC(=O)c2cncc(-c3ccc(C#N)cc3)n2)c1	5.80

Biological target: Sodium channel protein type 10 subunit alpha (Homo sapiens, UniProt Q9Y5Y9)
Test: Inhibition of human recombinant NaV1.8 expressed in HEK293 cells by conventional voltage clamp electrophysiology assay
Type: cell-based
Conditions: not given
Outline: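 HEK-293 cells stably expressing human Nav1.8 were recorded by conventional whole-cell voltage clamp with the holding potential at the inactivation V1/2, −40 mV. DMSO stocks (10 mM) were diluted into extracellular solution (final DMSO <0.1%) and gravity-perfused at 1–2 mL/min at 21–25 °C. Each compound was run at 1–3 concentrations with 2–6 measurements each; estimates averaged.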

Sequence of Sodium channel protein type 10 subunit alpha (Homo sapiens, UniProt Q9Y5Y9) (Q9Y5Y9 whole entry): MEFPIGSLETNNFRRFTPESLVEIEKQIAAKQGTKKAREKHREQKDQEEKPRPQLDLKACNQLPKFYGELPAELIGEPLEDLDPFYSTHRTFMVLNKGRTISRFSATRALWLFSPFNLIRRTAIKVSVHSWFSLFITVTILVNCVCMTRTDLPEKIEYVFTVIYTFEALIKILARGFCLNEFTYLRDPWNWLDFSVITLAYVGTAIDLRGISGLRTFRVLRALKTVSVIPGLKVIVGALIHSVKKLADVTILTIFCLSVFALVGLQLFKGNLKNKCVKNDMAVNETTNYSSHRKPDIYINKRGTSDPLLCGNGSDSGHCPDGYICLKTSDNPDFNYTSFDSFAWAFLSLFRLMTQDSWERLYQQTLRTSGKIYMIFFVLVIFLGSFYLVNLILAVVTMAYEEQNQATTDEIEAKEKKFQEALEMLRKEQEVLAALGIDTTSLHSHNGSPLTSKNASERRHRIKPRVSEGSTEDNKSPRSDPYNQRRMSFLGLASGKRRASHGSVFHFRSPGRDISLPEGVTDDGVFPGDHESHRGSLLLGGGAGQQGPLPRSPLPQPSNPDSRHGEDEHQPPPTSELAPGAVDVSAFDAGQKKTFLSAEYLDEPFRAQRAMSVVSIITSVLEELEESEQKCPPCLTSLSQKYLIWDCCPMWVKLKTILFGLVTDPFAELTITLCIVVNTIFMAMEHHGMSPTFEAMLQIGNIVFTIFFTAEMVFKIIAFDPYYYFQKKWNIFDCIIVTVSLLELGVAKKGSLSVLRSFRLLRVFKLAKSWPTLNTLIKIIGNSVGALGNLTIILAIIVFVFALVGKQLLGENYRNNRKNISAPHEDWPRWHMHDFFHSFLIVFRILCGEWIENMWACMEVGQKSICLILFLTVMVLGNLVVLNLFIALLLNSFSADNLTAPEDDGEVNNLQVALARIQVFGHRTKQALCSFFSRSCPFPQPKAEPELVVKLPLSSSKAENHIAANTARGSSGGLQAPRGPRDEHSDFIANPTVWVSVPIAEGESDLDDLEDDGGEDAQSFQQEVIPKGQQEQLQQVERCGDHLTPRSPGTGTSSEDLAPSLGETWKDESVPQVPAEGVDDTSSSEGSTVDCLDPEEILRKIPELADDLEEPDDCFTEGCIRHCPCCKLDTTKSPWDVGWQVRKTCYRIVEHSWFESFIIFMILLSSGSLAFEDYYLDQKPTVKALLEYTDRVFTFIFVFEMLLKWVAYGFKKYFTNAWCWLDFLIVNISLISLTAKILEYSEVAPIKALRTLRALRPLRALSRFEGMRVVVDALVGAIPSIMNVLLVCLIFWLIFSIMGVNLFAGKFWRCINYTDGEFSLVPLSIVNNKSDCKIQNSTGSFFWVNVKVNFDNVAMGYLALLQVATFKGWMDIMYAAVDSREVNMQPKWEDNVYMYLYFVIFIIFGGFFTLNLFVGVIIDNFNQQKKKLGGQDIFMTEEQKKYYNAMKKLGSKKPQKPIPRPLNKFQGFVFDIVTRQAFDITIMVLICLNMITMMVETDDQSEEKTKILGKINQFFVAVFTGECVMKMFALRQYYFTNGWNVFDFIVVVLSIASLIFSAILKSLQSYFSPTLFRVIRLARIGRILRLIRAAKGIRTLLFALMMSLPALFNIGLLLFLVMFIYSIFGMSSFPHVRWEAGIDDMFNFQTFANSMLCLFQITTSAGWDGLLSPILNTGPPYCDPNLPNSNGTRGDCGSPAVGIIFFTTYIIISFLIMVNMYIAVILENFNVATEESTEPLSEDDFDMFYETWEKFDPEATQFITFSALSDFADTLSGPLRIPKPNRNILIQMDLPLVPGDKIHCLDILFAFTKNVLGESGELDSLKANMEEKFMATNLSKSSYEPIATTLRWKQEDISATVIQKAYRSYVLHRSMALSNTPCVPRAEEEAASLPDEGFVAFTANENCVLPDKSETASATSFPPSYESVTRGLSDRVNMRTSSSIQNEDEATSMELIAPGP

Structure (SMILES)	pIC50
Cc1ccccc1CNC(=O)c1cncc(-c2ccc(OC(F)(F)F)cc2)n1	7.74
O=C(NCc1cccnc1N1CCOCC1)c1cncc(-c2ccc(Cl)cc2)n1	7.43
Cc1cc(C)cc(NC(=O)c2cncc(-c3ccc(Cl)cc3)n2)c1	8.52
O=C(NCCc1ccc(Cl)cc1)c1cncc(-c2ccc(Cl)cc2)n1	7.72
CCOc1ccc(-c2cncc(C(=O)Nc3cccc(C)c3)n2)cc1	9.00
O=C(NCc1cccnc1Cl)c1cncc(-c2ccc(OC(F)(F)F)cc2)n1	7.00
Cc1cccc(NC(=O)c2cncc(-c3ccc(Cl)cc3)n2)c1	8.22
Cc1ccccc1CNC(=O)c1cncc(-c2ccc(C#N)cc2)n1	6.82
O=C(NCc1cccnc1N1CCOCC1)c1cncc(-c2ccc(OC(F)(F)F)cc2)n1	7.72
Cc1cc(C)cc(NC(=O)c2cncc(-c3ccc(C#N)cc3)n2)c1	8.10

Biological target: Sodium channel protein type 10 subunit alpha (Rattus norvegicus, UniProt Q62968)
Test: Inhibition of tetrodotoxin-resistant NaV1.8 in rat dorsal root ganglion neurons at holding potential -100 mV by whole-cell patch clamp electrophysiology assay
Type: tissue-based
Conditions: not given

Structure (SMILES)	pIC50
Cc1ccccc1CNC(=O)c1cncc(-c2ccc(OC(F)(F)F)cc2)n1	6.77
O=C(NCc1cccnc1N1CCOCC1)c1cncc(-c2ccc(Cl)cc2)n1	6.55
Cc1cc(C)cc(NC(=O)c2cncc(-c3ccc(Cl)cc3)n2)c1	7.28
O=C(NCCc1ccc(Cl)cc1)c1cncc(-c2ccc(Cl)cc2)n1	6.44
CCOc1ccc(-c2cncc(C(=O)Nc3cccc(C)c3)n2)cc1	7.17
O=C(NCc1cccnc1Cl)c1cncc(-c2ccc(OC(F)(F)F)cc2)n1	7.05
Cc1cccc(NC(=O)c2cncc(-c3ccc(Cl)cc3)n2)c1	6.55
Cc1ccccc1CNC(=O)c1cncc(-c2ccc(C#N)cc2)n1	6.35
O=C(NCc1cccnc1N1CCOCC1)c1cncc(-c2ccc(OC(F)(F)F)cc2)n1	7.07
Cc1cc(C)cc(NC(=O)c2cncc(-c3ccc(C#N)cc3)n2)c1	7.08

System: Rattus norvegicus
Test: Analgesic activity in po dosed Sprague-Dawley rat L5/L6 spinal nerve injury Chung model of neuropathic pain assessed as reduction of von Frey hair-induced paw withdrawal threshold administered 60 mins before von Frey hair challenge
Type: functional
Conditions: not given
Outline: (§2)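 Rats with L5/L6 spinal nerve ligation (Kim and Chung method) dosed orally at 10, 30 or 100 mg/kg, 60 min before von Frey testing of paw withdrawal threshold on the injured and contralateral sides. At least six animals per group, compared with vehicle-treated animals; mean ± SEM, ANOVA with post-hoc tests (P <0.05). ED50 estimated by least-squares linear regression.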

Structure (SMILES)	Activity	ED50 [mg/kg]
O=C(NCc1cccnc1N1CCOCC1)c1cncc(-c2ccc(OC(F)(F)F)cc2)n1	Dose-dependent effect	78

System: not listed separately
Test: Aqueous solubility of the compound
Type: physicochemical
Conditions: buffer

Structure (SMILES)	solubility [µg/mL]
O=C(NCc1cccnc1N1CCOCC1)c1cncc(-c2ccc(Cl)cc2)n1	2.7 (≈ 6.59 µM)
Cc1cc(C)cc(NC(=O)c2cncc(-c3ccc(Cl)cc3)n2)c1	< 0.1
O=C(NCCc1ccc(Cl)cc1)c1cncc(-c2ccc(Cl)cc2)n1	< 0.1
CCOc1ccc(-c2cncc(C(=O)Nc3cccc(C)c3)n2)cc1	< 0.1
Cc1cccc(NC(=O)c2cncc(-c3ccc(Cl)cc3)n2)c1	< 0.1
Cc1ccccc1CNC(=O)c1cncc(-c2ccc(C#N)cc2)n1	0.35 (≈ 1.07 µM)
O=C(NCc1cccnc1N1CCOCC1)c1cncc(-c2ccc(OC(F)(F)F)cc2)n1	> 50
Cc1cc(C)cc(NC(=O)c2cncc(-c3ccc(C#N)cc3)n2)c1	0.03 (≈ 0.0914 µM)

System: not listed separately
Test: Volume of distribution at steady state in rat at 3 mg/kg, iv
Type: ADME, organism-based
Parameters: dose 3 mg/kg, route intravenous
Conditions: in vivo, read-out: Vdss
Outline: (§3)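 Rat pharmacokinetics (n = 3) after a single 3 mg/kg iv or po dose. Plasma clearance, Vss, half-life and oral bioavailability were derived from plasma exposure.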

Structure (SMILES)	Vd [L/kg]
O=C(NCc1cccnc1N1CCOCC1)c1cncc(-c2ccc(OC(F)(F)F)cc2)n1	3.3
Cc1cc(C)cc(NC(=O)c2cncc(-c3ccc(C#N)cc3)n2)c1	5.1

System: Rattus norvegicus
Test: Analgesic activity in Sprague-Dawley rat L5/L6 spinal nerve injury Chung model of neuropathic pain assessed as reduction of von Frey hair-induced paw withdrawal threshold at 100 mg/kg, po administered 60 mins before von Frey hair challenge
Type: functional
Conditions: not given
Outline: as §2

Structure (SMILES)	inhibition in vivo at 100 mg/kg [%]
Cc1cc(C)cc(NC(=O)c2cncc(-c3ccc(C#N)cc3)n2)c1	< 20

System: not listed separately
Test: Half life in rat at 3 mg/kg, iv
Type: ADME, organism-based
Parameters: dose 3 mg/kg, route intravenous
Conditions: in vivo
Outline: as §3

Structure (SMILES)	half-life [h]
O=C(NCc1cccnc1N1CCOCC1)c1cncc(-c2ccc(OC(F)(F)F)cc2)n1	1.9
Cc1cc(C)cc(NC(=O)c2cncc(-c3ccc(C#N)cc3)n2)c1	1.6

System: not listed separately
Test: Clearance in rat microsomes
Type: ADME, Liver, Microsome
Conditions: not given

Structure (SMILES)	CL [µL/min]	clearance [µL/min]
O=C(NCc1cccnc1N1CCOCC1)c1cncc(-c2ccc(Cl)cc2)n1	410	
Cc1cc(C)cc(NC(=O)c2cncc(-c3ccc(Cl)cc3)n2)c1	83	
O=C(NCc1cccnc1Cl)c1cncc(-c2ccc(OC(F)(F)F)cc2)n1	143	
O=C(NCc1cccnc1N1CCOCC1)c1cncc(-c2ccc(OC(F)(F)F)cc2)n1		98
Cc1cc(C)cc(NC(=O)c2cncc(-c3ccc(C#N)cc3)n2)c1	140	

System: not listed separately
Test: Oral bioavailability in rat at 3 mg/kg
Type: ADME, organism-based
Conditions: in vivo
Outline: as §3

Structure (SMILES)	bioavailability [%]
O=C(NCc1cccnc1N1CCOCC1)c1cncc(-c2ccc(OC(F)(F)F)cc2)n1	18.2
Cc1cc(C)cc(NC(=O)c2cncc(-c3ccc(C#N)cc3)n2)c1	0

System: Plasma
Test: Plasma protein binding in rat
Type: ADME, cell-free
Conditions: not given

Structure (SMILES)	Activity [%]
O=C(NCc1cccnc1N1CCOCC1)c1cncc(-c2ccc(OC(F)(F)F)cc2)n1	93.2
Cc1cc(C)cc(NC(=O)c2cncc(-c3ccc(C#N)cc3)n2)c1	55.2

System: not listed separately
Test: Half life in rat at 3 mg/kg, po
Type: ADME, organism-based
Parameters: dose 3 mg/kg, route oral
Conditions: in vivo
Outline: as §3

Structure (SMILES)	half-life [h]
O=C(NCc1cccnc1N1CCOCC1)c1cncc(-c2ccc(OC(F)(F)F)cc2)n1	1.6

Species on record: Homo sapiens
Test: Selectivity ratio of IC50 for human NAv1.8 to IC50 for human Nav1.2
Conditions: not given
Outline: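 Ratio of the IC50 values from whole-cell voltage clamp of human Nav1.8 (held at −40 mV) and human Nav1.2 (held at −60 mV), both expressed in HEK-293 cells. Each channel was held at its inactivation V1/2.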

Structure (SMILES)	Ratio IC50
Cc1cc(C)cc(NC(=O)c2cncc(-c3ccc(Cl)cc3)n2)c1	> 1000
O=C(NCCc1ccc(Cl)cc1)c1cncc(-c2ccc(Cl)cc2)n1	53
Cc1cccc(NC(=O)c2cncc(-c3ccc(Cl)cc3)n2)c1	> 1000
O=C(NCc1cccnc1N1CCOCC1)c1cncc(-c2ccc(OC(F)(F)F)cc2)n1	79

System: not listed separately
Test: Cmax in rat at 3 mg/kg, po
Type: ADME, organism-based
Parameters: dose 3 mg/kg, route oral
Conditions: in vivo

Structure (SMILES)	Cmax [ng/mL]
O=C(NCc1cccnc1N1CCOCC1)c1cncc(-c2ccc(OC(F)(F)F)cc2)n1	150

Biological target: T1, Sodium channel protein type 2 subunit alpha
Test: Inhibition of human recombinant NaV1.2 at 3 uM by electrophysiology
Conditions: not given
Outline: as §1
Target sequence in this assay (Q99250 whole entry, looked up): as the sequence (Q99250 whole entry) above

Structure (SMILES)	inhibition [%]
O=C(NCc1cccnc1N1CCOCC1)c1cncc(-c2ccc(Cl)cc2)n1	11

System: not listed separately
Test: Selectivity ratio of IC50 for human NaV1.8 to IC50 for human Nav1.2
Conditions: not given

Structure (SMILES)	Ratio IC50
O=C(NCCc1ccc(Cl)cc1)c1cncc(-c2ccc(Cl)cc2)n1	53

System: not listed separately
Test: Selectivity ratio of IC50 for tetrodotoxin-resistant NaV1.8 in rat dorsal root ganglion neurons to IC50 for human Nav1.2
Type: tissue-based
Conditions: not given
Outline: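 Ratio of the IC50 for native TTX-resistant current in dissociated rat DRG neurons (held at V1/2, −40 mV) to the IC50 for recombinant human Nav1.2 in HEK-293 cells (held at −60 mV).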

Structure (SMILES)	Ratio IC50
Cc1cc(C)cc(NC(=O)c2cncc(-c3ccc(Cl)cc3)n2)c1	> 1600

— ChEMBL document CHEMBL1275385, “Discovery and biological evaluation of potent, selective, orally bioavailable, pyrazine-based blockers of the Na(v)1.8 sodium channel with efficacy in a model of neuropathic pain” (Bioorg Med Chem, 2010)
